Test results published in ChEMBL document CHEMBL1153490, “Spiroadamantyl 1,2,4-trioxolane, 1,2,4-trioxane, and 1,2,4-trioxepane pairs: relationship between peroxide bond iron(II) reactivity, heme alkylation efficiency, and antimalarial activity” (Bioorg Med Chem Lett, 2009).
≈ marks a conversion by molar mass, not a printed value.

Columns and labels:
[1] = tested on: Plasmodium falciparum (NF54); experiment: Antimalarial activity against chloroquine-sensitive Plasmodium falciparum NF54
Plasmodium berghei = experiment: Antimalarial activity as reduced parasitaemia after 3 days against Plasmodium berghei infected NMRI mice (Mus musculus) at 100 mg/kg peroral dose; type: functional; design: scale not given: the % may be the effect or the level left; settings: route oral
How it was run: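 Groups of three P. berghei-infected NMRI mice were dosed orally one day post-infection at 100 mg/kg. Compounds were dissolved or suspended in 3% ethanol and 7% Tween 80.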

Plasmodium falciparum = experiment: Antimalarial activity against chloroquine-resistant Plasmodium falciparum K1 […]; type: functional, organism-based
[2] = Induction of heme alkylation measured within 30 seconds by visible spectrophotometry; design: concentration or dose not given beside the values

Compound | IC50 [1] [µg/mL] | Activity (Plasmodium berghei) [%] | IC50 (Plasmodium falciparum) [µg/mL] | Activity [2] [%]
c1ccc([C@@H]2OOC3(O2)C2CC4CC(C2)CC3C4)cc1 (stereo not given in full) | > 1 | 25 | 0.4 (≈ 1.47 µM) | 50
c1ccc([C@H]2COC3(OO2)C2CC4CC(C2)CC3C4)cc1 (stereo not given in full) | 0.019 (≈ 0.0663 µM) | 96 | 0.0091 (≈ 0.0318 µM) | 55
C1CCC2(CC1)OOC1(O2)C2CC3CC(C2)CC1C3 (stereo not given) | 0.0014 (≈ 0.0053 µM) | >99.99 | – | 86
C[C@@]1(c2ccccc2)OOC2(O1)C1CC3CC(C1)CC2C3 (stereo not given in full) | 0.0034 (≈ 0.0119 µM) | 99 | 0.0029 (≈ 0.0101 µM) | 67
C[C@]1(c2ccccc2)COC2(OO1)C1CC3CC(C1)CC2C3 (stereo not given in full) | 0.022 (≈ 0.0732 µM) | 0 | 0.019 (≈ 0.0632 µM) | –
CC(C)(N)CNC(=O)C[C@H]1CC[C@]2(CC1)OO[C@]1(O2)C2CC3CC(C2)CC1C3 | – | – | – | 83
C1CC[C@]2(CC1)CCO[C@]1(OO2)C2CC3CC(C2)CC1C3 | > 1 | 0 | – | 25
C1CCC2(CC1)COC1(OO2)C2CC3CC(C2)CC1C3 (stereo not given) | 0.044 (≈ 0.158 µM) | 0 | 0.054 (≈ 0.194 µM) | 45
C[C@@H]1CC[C@H]2[C@@H](C)C(=O)O[C@@H]3O[C@@]4(C)CC[C@@H]1[C@]32OO4 [ARTEMISININ] | 0.0028 (≈ 0.00992 µM) | 98 | – | –
c1ccc([C@H]2CCOC3(OO2)C2CC4CC(C2)CC3C4)cc1 (stereo not given in full) | > 1 | – | – | 1
